Measured values taken from publication PMC7548052 (Molecular Diversity, 2020).
Structures can show the parent of a compound that is named as a salt.

How the values were obtained:
Assay type in all cases: cell-based
MCF-7 = assay: Anticancer screening, MTT assay, 72 h; details: Homo sapiens, MCF7, 72 h
How it was run: (§1)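 Monolayer cultures were kept at 37 °C, 5% CO2 and plated on day 0 at 3 × 10^4 cells/mL (HCT 116, H460) or 5 × 10^4 cells/mL (MCF-7). Test agents were added in ten-fold dilutions (10−8 to 10−4 M) and incubated 72 h. Growth was read by MTT at 570 nm. GI50 is the concentration giving 50% inhibition. Two independent experiments were run, points at least in triplicate.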

Z-138 = assay: Anticancer screening, MTS cell proliferation assay, 72 h; details: Homo sapiens
How it was run: (§2)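 HL-60, K-562, Z-138 and DND-41 suspension cells were seeded at 2500–6000 cells/well directly into wells already containing test compound at seven concentrations (100 to 6.4 × 10−3 µM). After 72 h, MTS reagent was added and absorbance read at 490 nm. GI50 is the concentration giving 50% growth inhibition. Two independent experiments were run, each point at least in triplicate.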

DND-41 = assay: as above; details: Homo sapiens
How it was run: as §2

LN-229 = assay: Anticancer screening, MTS cell proliferation assay, 72 h; details: Homo sapiens
How it was run: (§3)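 Human solid-tumour lines were grown as monolayers in supplier-recommended media at 37 °C, 5% CO2. LN-229 was seeded at 375 and Capan-1 at 250 cells/well and incubated overnight. Cells were then exposed for 72 h to seven concentrations (100 to 6.4 × 10−3 µM). MTS reagent was added and absorbance read at 490 nm. Two independent experiments were run, each point at least in triplicate.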

K-562 = assay: Anticancer screening, MTS cell proliferation assay, 72 h; details: Homo sapiens
How it was run: as §2

HCT 116 = assay: Anticancer screening, MTT assay, 72 h; details: Homo sapiens
How it was run: as §1

Capan-1 = assay: Anticancer screening, MTS cell proliferation assay, 72 h; details: Homo sapiens
How it was run: as §3

H460 = assay: Anticancer screening, MTT assay, 72 h; details: Homo sapiens
How it was run: as §1

HL-60 = assay: Anticancer screening, MTS cell proliferation assay, 72 h; details: Homo sapiens
How it was run: as §2

| Structure (SMILES) | GI50 (MCF-7) [µM] | GI50 (Z-138; Z-138, 72 h) [µM] | GI50 (DND-41; DND41, 72 h) [µM] | GI50 (LN-229; LN-229, 72 h) [µM] | GI50 (K-562; K562, 72 h) [µM] | GI50 (HCT 116; HCT-116, 72 h) [µM] | GI50 (Capan-1; CAPAN-1, 72 h) [µM] | GI50 (H460; NCI-H460, 72 h) [µM] | GI50 (HL-60; HL-60, 72 h) [µM] | GI50 (Z-138; Z-138) [µM] | GI50 (DND-41; DND41) [µM] | GI50 (LN-229; LN-229) [µM] | GI50 (K-562; K562) [µM] | GI50 (HCT 116; HCT-116) [µM] | GI50 (Capan-1; CAPAN-1) [µM] | GI50 (H460; NCI-H460) [µM] | GI50 (HL-60; HL-60) [µM] |
| --- | --- | --- | --- | --- | --- | --- | --- | --- | --- | --- | --- | --- | --- | --- | --- | --- | --- |
| CCN(CC)CCCC(C)Nc1ccnc2cc(Cl)ccc12 (stereo not shown) [CQ, chloroquine diphosphate, reference compound] | 6 ± 1.8 | 13.6 ± 0.6 | 53.7 ± 6.9 | 22 ± 2.8 | 45 ± 0.7 | 16 ± 3 | 14.9 ± 1.5 | 13 ± 0.8 | 13 ± 0.2 |  |  |  |  |  |  |  |  |
| C=C(CC(=O)OC)C(=O)Nc1ccc(C(F)(F)F)cc1 [Compound 4, Methyl 3-{[4-(trifluoromethyl)phenyl]carbamoyl}but-3-enoate] | 1 ± 0.3 | 8.2 ± 0.4 | 16.1 ± 0.4 | 7.7 ± 0.2 | 31.3 ± 3 | 3 ± 1 | 5.3 ± 0.5 | 11 ± 3 | 8 ± 0.8 |  |  |  |  |  |  |  |  |
| C=C(CC(=O)OC)C(=O)Nc1cncc(F)c1 [Compound 7, Methyl 3-[(5-fluoropyridin-3-yl)carbamoyl]but-3-enoate] | 3 ± 1.1 | 9 ± 0.2 | 21 ± 2.2 | 8.1 ± 0.3 | 43.4 | 7 ± 2 | 6.8 ± 1.7 | 16 ± 2 | 10.6 ± 0.7 |  |  |  |  |  |  |  |  |
| CC(=CC(=O)NCCCCNc1cc(C(F)(F)F)nc2c(C(F)(F)F)cccc12)C(=O)NCCCCNc1cc(C(F)(F)F)nc2c(C(F)(F)F)cccc12 [Compound 15, N,N′-bis(4-{[2,8-bis(trifluoromethyl)quinolin-4-yl]amino}butyl)-2-methylbut-2-enediamide] | 0.7 ± 0.2 | 6.9 ± 1.3 | 7.9 ± 4.4 | 2.4 ± 0.8 | 8.6 ± 0.3 | 2.4 ± 0.4 | 2.3 ± 0.3 | 3 ± 1 | 2.6 ± 0.2 |  |  |  |  |  |  |  |  |
| CC(=O)O[C@@]12CO[C@@H]1C[C@H](O)[C@@]1(C)C(=O)[C@H](O)C3=C(C)[C@@H](OC(=O)[C@H](O)[C@@H](NC(=O)OC(C)(C)C)c4ccccc4)C[C@@](O)([C@@H](OC(=O)c4ccccc4)[C@H]21)C3(C)C [DTX, docetaxel, reference compound] |  |  |  |  |  |  |  |  |  | 0.0014 ± 0.0009 | 0.002 ± 0.0012 | 0.0035 ± 0.0012 | 0.0096 ± 0.0033 | 0.0045 ± 0.0044 | 0.0045 ± 0.002 | 0.0058 ± 0.0038 | 0.0104 ± 0.0024 |
| OC(c1cc(C(F)(F)F)nc2c(C(F)(F)F)cccc12)C1CCCCN1 (stereo not shown) [MQ, mefloquine hydrochloride, reference compound] | 1.3 ± 0.2 | 12.6 ± 0.1 | 3.2 ± 0.2 | 0.1 ± 0.1 | 9.4 ± 0.3 | 2 ± 0.1 | 2 ± 0.1 | 1.5 ± 0.1 | 5.9 ± 3.2 |  |  |  |  |  |  |  |  |
| COc1cc(NC(C)CCCN)c2ncccc2c1 (stereo not shown) [PQ, primaquine diphosphate, reference compound] | 7 ± 1.5 | 10.2 ± 0.5 | 14 ± 1 | 9.9 ± 0.4 | 43.3 ± 0.1 | 17 ± 1 | 9 ± 3.2 | 17 ± 3 | 7 ± 0.5 |  |  |  |  |  |  |  |  |
| CN[C@@H]1C[C@H]2O[C@@](C)([C@@H]1OC)n1c3ccccc3c3c4c(c5c6ccccc6n2c5c31)C(=O)NC4 [STS, staurosporine, reference compound] |  |  |  |  |  |  |  |  |  | 0.0261 ± 0.0139 | 0.0161 ± 0.0105 | 0.0634 ± 0.0223 | 0.0337 ± 0.0036 | 0.023 ± 0.0114 | 0.0323 ± 0.0032 | 0.048 ± 0.0023 | 0.0312 ± 0.0123 |

The next lines start with results.

| GI50 (MCF-7) [µM] | GI50 (Z-138; Z-138, 72 h) [µM] | GI50 (DND-41; DND41, 72 h) [µM] | GI50 (LN-229; LN-229, 72 h) [µM] | GI50 (K-562; K562, 72 h) [µM] | GI50 (HCT 116; HCT-116, 72 h) [µM] | GI50 (Capan-1; CAPAN-1, 72 h) [µM] | GI50 (H460; NCI-H460, 72 h) [µM] | GI50 (HL-60; HL-60, 72 h) [µM] | Structure (SMILES) | GI50 (Z-138; Z-138) [µM] | GI50 (DND-41; DND41) [µM] | GI50 (LN-229; LN-229) [µM] | GI50 (K-562; K562) [µM] | GI50 (HCT 116; HCT-116) [µM] | GI50 (Capan-1; CAPAN-1) [µM] | GI50 (H460; NCI-H460) [µM] | GI50 (HL-60; HL-60) [µM] |
| --- | --- | --- | --- | --- | --- | --- | --- | --- | --- | --- | --- | --- | --- | --- | --- | --- | --- |
| 2 ± 0.1 | 8.4 ± 0.5 | 15.7 | 8 ± 0.6 | 15.9 ± 1 | 4 ± 1 | 2.8 ± 0.6 | 15 ± 1 | 9.3 ± 0.5 | C=C(CC(=O)OC)C(=O)Nc1ccc(F)cc1 [Compound 2, Methyl 3-[(4-fluorophenyl)carbamoyl]but-3-enoate] |  |  |  |  |  |  |  |  |
| 2 ± 0.4 | 5.4 ± 0.1 | 21.2 ± 4 | 4.4 ± 0.1 | 13.9 ± 0.6 | 3 ± 1 | 1.9 ± 0.3 | 9 ± 2 | 3.7 ± 0.1 | C=C(CC(=O)OC)C(=O)Nc1cccc(C(F)(F)F)c1 [Compound 3, Methyl 3-{[3-(trifluoromethyl)phenyl]carbamoyl}but-3-enoate] |  |  |  |  |  |  |  |  |
| 10 ± 2.5 | 6.1 ± 0.3 | 25.5 ± 9.4 | 6.2 ± 0.4 | 31 ± 3.9 | 12 ± 2 | 6.3 ± 2.3 | 8 ± 2 | 10.1 ± 0.1 | C=C(CC(=O)OC)C(=O)Nc1cc(OC)cc2cccnc12 [Compound 5, Methyl 3-[(6-methoxyquinolin-8-yl)carbamoyl]but-3-enoate] |  |  |  |  |  |  |  |  |
| 3 ± 1 | 10.9 | 26.3 ± 6.6 | 10.2 ± 1 | 49.9 ± 2.2 | 12 ± 2 | 8.9 ± 0.1 | 18 ± 1 | 13.1 ± 1 | C=C(CC(=O)OC)C(=O)Nc1cccnc1 [Compound 6, Methyl 3-[(pyridin-3-yl)carbamoyl]but-3-enoate] |  |  |  |  |  |  |  |  |
| 6 ± 1 | 10.2 ± 0.3 | 16.3 ± 0.1 | 8.4 ± 0.1 | 53.3 ± 2.7 | 3 ± 1 | 9.1 ± 0.7 | 16 ± 2 | 11 ± 0.3 | C=C(CC(=O)OC)C(=O)NCc1cccnc1 [Compound 8, Methyl 3-{[(pyridin-3-yl)methyl]carbamoyl}but-3-enoate] |  |  |  |  |  |  |  |  |
| 2 ± 1 | 5.6 ± 1.6 | 18.5 ± 2.4 | 6.2 ± 0.8 | 34.5 ± 8.7 | 4 ± 1 | 5.9 ± 0.2 | 15 ± 1 | 9.6 ± 0.6 | C=C(CC(=O)OC)C(=O)NCCc1cccnc1 [Compound 9, Methyl 3-{[2-(pyridin-3-yl)ethyl]carbamoyl}but-3-enoate] |  |  |  |  |  |  |  |  |
| 2 ± 1.2 | 2.6 ± 0.3 | 18.9 ± 4.2 | 6.5 ± 1.2 | 16.5 ± 1 | 3 ± 1 | 2.4 ± 0.9 | 11 ± 1 | 4.9 ± 0.8 | C=C(CC(=O)OC)C(=O)NCCc1c[nH]c2ccc(OC)cc12 [Compound 10, Methyl 3-{[2-(5-methoxy-1H-indol-3-yl)ethyl]carbamoyl}but-3-enoate] |  |  |  |  |  |  |  |  |
| 4 ± 1 | 11 ± 0.2 | 18.1 ± 1.1 | 4.3 ± 2.2 | 28.1 ± 7.1 | 2.5 ± 0.07 | 5.4 ± 3.3 | 4 ± 0.5 | 11.1 ± 0.6 | C=C(CC(=O)OC)C(=O)NCCCC(C)Nc1cc(OC)cc2cccnc12 (stereo not shown) [Compound 11, Methyl 3-({4-[(6-methoxyquinolin-8-yl)amino]pentyl}carbamoyl)but-3-enoate] |  |  |  |  |  |  |  |  |
| 0.8 ± 0.3 | 1.9 ± 0.1 | 3.1 ± 0.1 | 1.1 ± 0.1 | 8.1 ± 0.4 | 2 ± 0.05 | 1.3 ± 0.4 | 2 ± 0.9 | 1.9 | C=C(CC(=O)OC)C(=O)NCCCCNc1ccnc2cc(Cl)ccc12 [Compound 12, Methyl 3-({4-[(7-chloroquinolin-4-yl)amino]butyl}carbamoyl)but-3-enoate] |  |  |  |  |  |  |  |  |
| 1.4 ± 0.1 | 12.2 ± 0.1 | 36.7 ± 10 | 10.8 ± 2.5 | 46.9 ± 0.7 | 2 ± 0.8 | 32.2 ± 2.7 | 3.5 ± 1.3 | 10.3 ± 1.5 | C=C(CC(=O)OC)C(=O)NCCCCNc1cc(C(F)(F)F)nc2c(C(F)(F)F)cccc12 [Compound 13, Methyl 3-[(4-{[2,8-bis(trifluoromethyl)quinolin-4-yl]amino}butyl)carbamoyl]but-3-enoate] |  |  |  |  |  |  |  |  |
| 11 ± 0.3 |  |  |  |  | 13 ± 0.2 |  | 23 ± 1 |  | COc1ccc2[nH]c(CCNC(=O)C=C(C)C(=O)NCCc3c[nH]c4ccc(OC)cc34)cc2c1 [Compound 14, N′-[2-(5-methoxy-1H-indol-2-yl)ethyl]-N-[2-(5-methoxy-1H-indol-3-yl)ethyl]-2-methylbut-2-enediamide] |  |  |  |  |  |  |  |  |
